EP2 mod: EP2 receptor modulators, cAMP readout, primary screen, cell-based, HTRF cAMP, PGE2 stimulation | AID 940, 2007 | Prostaglandin E2 receptor EP2 subtype (Homo sapiens), P43116 | EP2-expressing cells, cAMP HTRF FRET, PGE2 co-stimulation | induction, % at 25 µM | 0.83% of 260,000 active;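 active = compounds whose cAMP rise, as percent of the full-agonist control response, exceeds 60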;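 also: rat C6 glioma line stably carrying human EP2 under a CMV promoter; the protocol text gives 20 µM as final concentration; 100% = response of wells given 1 µM PGE2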
PGE2 EP2 inh: human EP2 receptor antagonists, primary screen, TR-FRET cAMP, C6 glioma cells; Prostaglandin E2 receptor EP2 subtype (Homo sapiens), P43116; AID 1422, 2008; inhibition, % at 25 µM; C6 glioma cells expressing human EP2; cells stimulated with saturating PGE2; 0.52% of 260,000 active;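 active = percent inhibition above 40 after rounding to a whole number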;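 also: rat C6 glioma host cells with rolipram phosphodiesterase inhibitor present; the protocol text gives 20 µM as final concentration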
NPY-Y2 PAM-ag: NPY-Y2 potentiators or agonists, primary screen, cell-based | Neuropeptide Y receptor type 2 (Homo sapiens), P49146 | cells expressing NPY-Y2, potentiator/agonist read-out | activation, % at 3.6 µM | 0.45% of 220,000 active | AID 1359, 2008; in the data active = activation above about 27%;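 also: cells stimulated with NPY near EC25 plus isoproterenol at EC100; 0% = vehicle plus submaximal agonist and 100% = vehicle plus saturating agonist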
NPY-Y1 PAM-ag: NPY-Y1 receptor potentiators or agonists, primary screen, cell-based. Neuropeptide Y receptor type 1 (Homo sapiens), P25929. NPY-Y1 expressing cells, potentiator/agonist activation. activation, % at 3.6 µM. 0.37% of 220,000 active; in the data active = activation above about 33%, passing the limit was not always enough;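 also: cells stimulated with NPY at EC10 then isoproterenol at EC100; 0% = low agonist plus stimulus and 100% = saturating agonist plus stimulus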
Target sequence (P25929 whole entry, looked up): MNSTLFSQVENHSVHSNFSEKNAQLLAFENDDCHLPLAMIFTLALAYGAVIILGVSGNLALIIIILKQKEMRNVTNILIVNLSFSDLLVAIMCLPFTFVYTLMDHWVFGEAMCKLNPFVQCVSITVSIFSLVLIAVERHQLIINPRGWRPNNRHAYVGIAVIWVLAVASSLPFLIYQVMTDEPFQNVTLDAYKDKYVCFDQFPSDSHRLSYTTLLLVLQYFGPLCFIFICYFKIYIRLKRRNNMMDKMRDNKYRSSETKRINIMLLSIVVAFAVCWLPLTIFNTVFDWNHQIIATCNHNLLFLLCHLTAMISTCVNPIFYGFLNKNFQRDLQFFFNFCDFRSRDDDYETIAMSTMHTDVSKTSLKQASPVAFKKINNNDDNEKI
NPY Y1 blocker: NPY-Y1 receptor antagonists, primary screen, cell-based | HEK293-CNG Y1 cells, membrane potential fluorescence; NPY at EC95, then isoproterenol | inhibition, % at 3.6 µM | AID 1040, 2008 | 1% of 200,000 active;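 active = inhibition above the campaign mean inhibition of all tested compounds plus 3 SD, cut at about 20% in these data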;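 also: 0% = DMSO wells given NPY plus isoproterenol and 100% = isoproterenol alone without NPY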
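Assay system: HEK293 Y1/CNG channel cell line; Doses: single compound dose of 3.6 µM, 0.4% DMSO; Timing: dye 3 h, compound 60 min room temperature, stimulation 45 min; Technique: Membrane-potential fluorescent dye readout; Measure: % inhibition of NPY effect.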
NPY Y2 blocker: NPY-Y2 receptor antagonists, primary screen, cell-based | Neuropeptide Y receptor type 2 (Homo sapiens), P49146 | NPY-Y2 expressing cells, antagonist mode | inhibition, % at 2.7 µM | 0.99% of 140,000 active; in the data active = inhibition above about 17%;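 also: 0% = vehicle with agonist challenge and 100% = reference antagonist with challenge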
NPY1 antag ctr: NPY-Y1 receptor antagonists, selectivity check, counter-screen for NPY-Y2 antagonist project, cell-based | shares compounds with NPY Y2 blocker | cell-based NPY-Y1 antagonism counterscreen | inhibition, % at 3.6 µM | 19% of 710 active; in the data active = inhibition above about 20%;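 also: cells challenged with NPY then isoproterenol with cAMP sensed through a CNG channel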
NPY-Y2 ant conf: NPY-Y2 receptor antagonists, retest of hits, confirmation, HEK293-CNG cells, membrane potential fluorescence, triplicate | shares compounds with NPY Y2 blocker | HEK293 NPY-Y2 CNG channel | inhibition, % at 2.8 µM | 32% of 710 active | AID 1257, 2008;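 active = mean inhibition of triplicate wells above the hit cutoff set in the primary screen, cut at about 17% in these data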;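 also: 0% = DMSO with NPY challenge and 100% = BIIE0246 high control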
Starred values were filed as active, the others as inactive; / = no result given. Shown are actives, neighbours in structure and some others; about 2.8% of the full set was active somewhere.

SMILES | EP2 mod | PGE2 EP2 inh | NPY-Y2 PAM-ag | NPY-Y1 PAM-ag | NPY Y1 blocker | NPY Y2 blocker | NPY1 antag ctr | NPY-Y2 ant conf
Cn1cccc1C(C(=O)NC1CCCCC1)N(C(=O)Cc1cccs1)c1ccc2c(c1)OCCO2 (configuration not stated) | 28 | 10 | / | / | / | / | / | /
O=C(CSc1nc2ccccc2o1)c1ccc2c(c1)OCCO2 | -21 | 15 | -3 | -28 | 9 | 22* | 9 | 18*
O=C(OCN1C(=O)c2ccccc2C1=O)C1CCCCC1 | 13 | 11 | -10 | 13 | 4 | 1 | / | /
CCOc1ccc(/C(O)=C2\C(=O)C(=O)N(c3cc(C)on3)C2c2ccccc2OC)cc1 (configuration not stated) | 32 | 40* | 29 | 36 | -1 | -1 | / | /
COc1ccc2sc(N3C(=O)CC(Cc4cccc(C)c4)C3=O)nc2c1 (configuration not stated) | -41 | 8 | -27 | -25 | 11 | 27* | 12 | 9
Clc1ccc(CSc2cc3c(nn2)-c2ccccc2CC3)cc1Cl | 14 | 11 | -24 | -50 | 16 | 20* | 20 | 36*
O=[N+]([O-])c1ccc(-c2csc(Nc3ccccc3)[n+]2Cc2ccccc2)cc1 | 54 | 2 | 12 | -4 | 11 | 19* | 11 | 9
CC1=NN(c2ccccc2)C(=O)/C1=C\c1ccc(Br)s1 | -67 | 30 | -2 | -32 | 5 | 17* | 31* | 34*
CC(C)OC(=O)/C(=C/c1ccc2c(c1)c1ccccc1n2C)NC(=O)c1ccccc1 | 14 | 6 | -17 | -15 | 2 | 21* | 6 | 20*
c1ccc2c(N3CCOCC3)nc(-c3ccncc3)nc2c1 | 29 | 9 | 14 | 7 | -1 | 2 | / | /
Cc1ccc(-c2csc(N(CCCN3CCOCC3)C(=O)c3ccco3)n2)cc1 | 30 | 17 | -13 | -35 | 14 | 18* | 14 | 11
CCCC(c1nnnn1Cc1ccco1)N(Cc1ccco1)Cc1cc2ccc(C)c(C)c2[nH]c1=O (configuration not stated) | 35 | 14 | / | / | / | / | / | /
CCN(CC)C(=O)CSc1nc(-c2cccs2)cc(-c2cccs2)c1C#N | 34 | 9 | 5 | -35 | 5 | 18* | 16 | 13
Cc1ccc(-c2nc3ncccc3o2)cc1NC(=O)COc1ccccc1 | 4 | 12 | 2 | -23 | 3 | 21* | 8 | 5
COCCCNC(=S)N(Cc1cc2cc(OC)c(OC)cc2[nH]c1=O)C1CCCC1 | 7 | 13 | / | / | / | / | / | /
CC(C)(C=O)C1=CC(=O)c2ccccc2C1=O | -7 | 16 | -6 | -30 | -1 | 0 | / | /
OC1(c2ccccc2)CCN(Cc2ccccc2)C2CCCCC21 (configuration not stated) | -27 | 6 | -25 | -27 | 18 | 29* | 19 | 43*
NC(=O)COc1ccc(C2C3=C(CCCC3=O)OC3=C2C(=O)CCC3)cc1Cl | -25 | 11 | / | / | / | / | / | /
Cc1nc(N2CCC(C)CC2)c2oc3ccccc3c2n1 | 33 | 11 | -43 | -20 | 19 | 19* | 16 | 36*
CCc1noc(C)c1C(=O)Nc1nc(-c2cc(C)ccc2C)c(C)s1 | 34 | 14 | -15 | 4 | -2 | 1 | / | /
CC1CC(C)CN(S(=O)(=O)c2ccccc2)C1 (configuration not stated) | -15 | 9 | / | / | / | / | / | /
CCOc1ccc(-n2cc(C(=O)Nc3cccc(Cl)c3)c3cc(OC)c(OC)cc3c2=O)cc1 | 11 | 10 | -30 | -62 | 13 | 18* | 12 | 20*
CCCCOC(=O)Nc1nc(C)c(C(=O)OCC)s1 | 24 | 7 | -10 | -25 | 10 | 18* | 13 | 6

Screens from PubChem BioAssay.
